Experimental data as given in ChEMBL document CHEMBL1141177, “The novel L- and D-amino acid derivatives of hydroxyurea and hydantoins: synthesis, X-ray crystal structure study, and cytostatic and antiviral activity evaluations” (J Med Chem, 2005).
In brackets after ≈: the same amount, converted by molar mass.

Assays:
[1] = tested on: MCF7; assay: Inhibition of breast carcinoma cell line (MCF-7) growth; format: functional, cell-based; conditions: Homo sapiens
Summary of the method: (§1)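 Monolayers in DMEM with 10% FBS, 2 mM L-glutamine, penicillin/streptomycin, 37 °C, 5% CO2. Cells seeded on day 0, then compounds added in 5- and 10-fold dilutions (10^-8–10^-4 M) for 72 h. MTT read-out at 570 nm. Percent growth calculated relative to time-zero and untreated OD. Quadruplicates in three experiments; IC50 by linear interpolation, highest concentration reported as ">" when not reached.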

[2] = tested on: L1210; assay: Inhibition of murine leukemia cells (L1210) growth; format: functional, cell-based; conditions: Mus musculus
[3] = tested on: WI-38; assay: Inhibition of normal human fibroblast cell line (WI 38) growth; format: functional, cell-based; summary of the method: as §1
[4] = tested on: MIA PaCa-2; assay: Inhibition of pancreatic carcinoma cell line (MiaPaCa-2) growth; format: functional, cell-based; conditions: Homo sapiens; summary of the method: as §1
[5] = tested on: HEp-2; assay: Inhibition of laryngeal carcinoma cell line (Hep-2) growth; format: functional, cell-based; conditions: Homo sapiens; summary of the method: as §1
[6] = tested on: MOLT-4; assay: Inhibition of human T-lymphocyte cell line (Molt4/C8) growth; format: functional, cell-based
[7] = tested on: SW-620; assay: Inhibition of colon carcinoma cell line (SW 620) growth; format: functional, cell-based; conditions: Homo sapiens; summary of the method: as §1
[8] = tested on: HeLa; assay: Inhibition of cervical carcinoma cell line (HeLa) growth; format: functional, cell-based; conditions: Homo sapiens; summary of the method: as §1
[9] = tested on: HEL; assay: Minimum cytotoxic concentration of compound that causes alteration of cell morphology in human embryonic lung cells; format: functional
Summary of the method: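 Human embryonic lung (HEL) cells were examined microscopically. MCC is the minimum concentration that causes a detectable alteration of cell morphology.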

[10] = Effective concentration required to reduce plaque formation by AD-169 strain of CMV virus in Human embryonic lung cells; format: functional, cell-based
Summary of the method: (§2)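 Plaque reduction assay in human embryonic lung (HEL) cell cultures, virus input 100 plaque forming units. Viruses: CMV strains AD-169 and Davis, VZV TK+ strain OKA and TK− strain 07/1. EC50 is the concentration that reduces virus plaque formation by 50%.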

[11] = Effective concentration required to reduce plaque formation by Davis strain of CMV virus in Human embryonic lung cells; format: functional, cell-based; summary of the method: as §2
[12] = tested on: HEL; assay: Cytotoxic concentration to reduce the 50% cell growth of human embryonic lung cells; format: functional; conditions: Homo sapiens, HEL; read-out: CC50
[13] = tested on: Human alphaherpesvirus 3; assay: Effective concentration of compound required to reduce plaque formation by OKA strain of thymidine kinase positive VZ virus TK+ in human embryonic lung cells; format: functional, organism-based; conditions: Human alphaherpesvirus 3, lung
[14] = tested on: Human alphaherpesvirus 3; assay: Reduction of plaque formation by VZV07/1 strain of thymidine kinase(TK-) deficient VZ virus in human embryonic lung cells; format: functional, organism-based; conditions: Human alphaherpesvirus 3, lung

Q: Which IC50 [1] does the source give for `O=C(NO)NC(C(=O)NC(c1ccccc1)c1ccccc1)c1ccccc1` (stereo unspecified) here?
A: 83.8 µM

Q: And the IC50 [2]?
A: 18 µM

Q: What about the IC50 [3] of the same compound?
A: > 100 µM

Q: What about the IC50 [4] of the same compound?
A: 31.8 µM

Q: And the IC50 [5]?
A: 83.9 µM

Q: What about the IC50 [6] of the same compound?
A: 39 µM

Q: And the IC50 [7]?
A: 63.7 µM

Q: And the IC50 [8]?
A: 42 µM

Q: Which IC50 [1] does the source give for `O=C1NC(c2ccccc2)C(=O)N1Cc1ccccc1` (stereo unspecified) here?
A: 3.3 µM

Q: And the IC50 [2]?
A: > 200 µM

Q: What about the MCC [9] of the same compound?
A: 100 µg/mL

Q: And the IC50 [3]?
A: 78.9 µM

Q: What about the IC50 [4] of the same compound?
A: 68.9 µM

Q: What about the EC50 [10] of the same compound?
A: 7.6 µg/mL (≈ 28.5 µM)

Q: And the IC50 [5]?
A: 82.9 µM

Q: What about the IC50 [6] of the same compound?
A: > 200 µM

Q: What about the EC50 [11] of the same compound?
A: 4 µg/mL (≈ 15 µM)

Q: What about the CC50 [12] of the same compound?
A: 12.5 µg/mL (≈ 46.9 µM)

Q: What about the IC50 [7] of the same compound?
A: 96.8 µM

Q: What about the EC50 [13] of the same compound?
A: 15 µg/mL (≈ 56.3 µM)

Q: And the EC50 [14]?
A: 11 µg/mL (≈ 41.3 µM)

Q: And the IC50 [8]?
A: > 100 µM

Q: Which IC50 [1] does the source give for `O=C1NC(c2ccccc2)C(=O)N1C1CCCC1` (stereo unspecified) here?
A: 22 µM

Q: And the IC50 [2]?
A: > 200 µM

Q: What about the MCC [9] of the same compound?
A: ≥ 20 µg/mL

Q: And the IC50 [3]?
A: > 100 µM

Q: What about the IC50 [4] of the same compound?
A: > 100 µM

Q: And the EC50 [10]?
A: > 20 µg/mL

Q: What about the IC50 [5] of the same compound?
A: > 100 µM

Q: And the IC50 [6]?
A: > 200 µM

Q: And the EC50 [11]?
A: > 4 µg/mL

Q: And the CC50 [12]?
A: 27.4 µg/mL (≈ 112 µM)

Q: What about the IC50 [7] of the same compound?
A: > 100 µM

Q: What about the EC50 [13] of the same compound?
A: > 4 µg/mL

Q: And the EC50 [14]?
A: 9 µg/mL (≈ 36.8 µM)

Q: And the IC50 [8]?
A: > 100 µM

Q: Which IC50 [6] does the source give for `CCC(C)C(NC(=O)n1nnc2ccccc21)C(=O)NC1CCCCC1` (stereo unspecified) here?
A: 98 µM

Q: Which IC50 [1] does the source give for `CC(C)C(NC(=O)NO)C(=O)NC1CCCC1` (stereo unspecified) here?
A: > 100 µM

Q: What about the IC50 [2] of the same compound?
A: > 200 µM

Q: And the IC50 [3]?
A: > 100 µM

Q: And the IC50 [4]?
A: > 100 µM

Q: And the IC50 [5]?
A: 33.4 µM

Q: And the IC50 [6]?
A: > 200 µM

Q: What about the IC50 [7] of the same compound?
A: > 100 µM

Q: What about the IC50 [8] of the same compound?
A: > 100 µM

Q: Which IC50 [6] does the source give for `CCC(C)C(NC(=O)n1nnc2ccccc21)C(=O)NCc1ccccc1` (stereo unspecified) here?
A: 96 µM

Q: For `O=C(NO)NC(Cc1ccccc1)C(=O)NC(c1ccccc1)c1ccccc1` (stereo unspecified), which IC50 [1] is on record?
A: 43.8 µM

Q: What about the IC50 [2] of the same compound?
A: 18 µM

Q: And the IC50 [3]?
A: 32.8 µM

Q: What about the IC50 [4] of the same compound?
A: 41.1 µM

Q: And the IC50 [5]?
A: 61.3 µM

Q: And the IC50 [6]?
A: 21 µM

Q: And the IC50 [7]?
A: 66.6 µM

Q: What about the IC50 [8] of the same compound?
A: 39.8 µM

Q: For `O=C(NO)NC(Cc1ccccc1)C(=O)NC1CCCC1` (stereo unspecified), which IC50 [1] is on record?
A: > 100 µM

Q: And the IC50 [2]?
A: 145 µM

Q: And the IC50 [3]?
A: > 100 µM

Q: What about the IC50 [4] of the same compound?
A: > 100 µM

Q: And the IC50 [5]?
A: > 100 µM

Q: And the IC50 [6]?
A: > 200 µM

Q: And the IC50 [7]?
A: > 100 µM

Q: What about the IC50 [8] of the same compound?
A: > 100 µM

Q: For `O=C(C(NC(=O)n1nnc2ccccc21)c1ccccc1)N1CCCCC1` (stereo unspecified), which IC50 [1] is on record?
A: 67.4 µM

Q: And the IC50 [2]?
A: 82 µM

Q: And the MCC [9]?
A: 200 µg/mL

Q: What about the IC50 [3] of the same compound?
A: ≥ 100 µM

Q: What about the IC50 [4] of the same compound?
A: ≥ 100 µM

Q: And the EC50 [10]?
A: > 80 µg/mL

Q: What about the IC50 [5] of the same compound?
A: > 100 µM

Q: And the IC50 [6]?
A: 82 µM

Q: What about the EC50 [11] of the same compound?
A: > 80 µg/mL

Q: What about the CC50 [12] of the same compound?
A: 188 µg/mL (≈ 517 µM)

Q: What about the IC50 [7] of the same compound?
A: > 100 µM

Q: What about the EC50 [13] of the same compound?
A: > 80 µg/mL

Q: And the EC50 [14]?
A: > 80 µg/mL

Q: What about the IC50 [8] of the same compound?
A: > 100 µM

Q: Which IC50 [1] does the source give for `CC(C)C(NC(=O)NO)C(=O)NC1CCCCC1` (stereo unspecified) here?
A: > 100 µM

Q: What about the IC50 [2] of the same compound?
A: > 100 µM

Q: What about the IC50 [3] of the same compound?
A: 58.8 µM

Q: What about the IC50 [4] of the same compound?
A: > 100 µM

Q: What about the IC50 [5] of the same compound?
A: > 100 µM

Q: And the IC50 [6]?
A: > 100 µM

Q: And the IC50 [7]?
A: > 100 µM

Q: And the IC50 [8]?
A: > 100 µM

Q: For `O=C(NO)NC(Cc1ccccc1)C(=O)NCc1ccccc1` (stereo unspecified), which IC50 [2] is on record?
A: 17 µM

Q: What about the IC50 [3] of the same compound?
A: > 100 µM

Q: And the IC50 [4]?
A: > 100 µM

Q: And the IC50 [5]?
A: > 100 µM

Q: What about the IC50 [6] of the same compound?
A: 12 µM

Q: What about the IC50 [7] of the same compound?
A: > 100 µM

Q: What about the IC50 [8] of the same compound?
A: > 100 µM

Q: Which IC50 [1] does the source give for `CC(C)C1NC(=O)N(C2CCCC2)C1=O` (stereo unspecified) here?
A: > 100 µM

Q: And the IC50 [2]?
A: > 200 µM

Q: And the MCC [9]?
A: > 100 µg/mL

Q: And the IC50 [3]?
A: > 100 µM

Q: What about the IC50 [4] of the same compound?
A: > 100 µM

Q: And the EC50 [10]?
A: > 100 µg/mL

Q: And the IC50 [5]?
A: 98 µM

Q: And the IC50 [6]?
A: > 200 µM

Q: What about the EC50 [11] of the same compound?
A: > 100 µg/mL

Q: And the CC50 [12]?
A: > 50 µg/mL

Q: And the IC50 [7]?
A: > 100 µM

Q: And the EC50 [13]?
A: > 84 µg/mL

Q: And the EC50 [14]?
A: > 90 µg/mL

Q: What about the IC50 [8] of the same compound?
A: > 100 µM

Q: With `O=C(NCC1CCCCC1)C(NC(=O)n1nnc2ccccc21)c1ccccc1` (stereo unspecified) as the compound, how does the IC50 [1] read?
A: 35.6 µM

Q: And the IC50 [2]?
A: 98 µM

Q: What about the MCC [9] of the same compound?
A: ≥ 16 µg/mL

Q: And the IC50 [3]?
A: > 100 µM

Q: What about the IC50 [4] of the same compound?
A: 72.7 µM

Q: What about the EC50 [10] of the same compound?
A: > 16 µg/mL

Q: What about the IC50 [5] of the same compound?
A: 68.6 µM

Q: And the IC50 [6]?
A: 73 µM

Q: And the CC50 [12]?
A: 43.4 µg/mL (≈ 111 µM)

Q: And the IC50 [7]?
A: > 100 µM

Q: What about the EC50 [13] of the same compound?
A: > 3.2 µg/mL

Q: And the EC50 [14]?
A: > 3.2 µg/mL

Q: What about the IC50 [8] of the same compound?
A: 79.8 µM

Q: Which results are given for `O=C(NC1CCCC1)C(Cc1ccccc1)NC(=O)n1nnc2ccccc21` (stereo unspecified)?
A: IC50 [1]: 92 µM; IC50 [2]: 68 µM; MCC [9]: 16 µg/mL; IC50 [3]: > 100 µM; IC50 [4]: > 100 µM; EC50 [10]: > 3.2 µg/mL; IC50 [5]: 95 µM; IC50 [6]: 61 µM; EC50 [11]: > 3.2 µg/mL; CC50 [12]: 15.5 µg/mL (≈ 41.1 µM); IC50 [7]: > 100 µM; EC50 [13]: > 3.2 µg/mL; EC50 [14]: > 3.2 µg/mL; IC50 [8]: 53.8 µM

Q: For `O=C(NO)NC(C(=O)Nc1ccccc1)c1ccccc1` (stereo unspecified), which IC50 [6] is on record?
A: > 200 µM

Q: With `O=C(NO)NC(C(=O)NCc1ccccc1)c1ccccc1` (stereo unspecified) as the compound, how does the IC50 [6] read?
A: 17 µM

Q: Which IC50 [6] does the source give for `CCC(C)C(NC(=O)n1nnc2ccccc21)C(=O)NC1CCCC1` (stereo unspecified) here?
A: 94 µM

Q: With `CCC(C)C(NC(=O)NO)C(=O)NC(c1ccccc1)c1ccccc1` (stereo unspecified) as the compound, how does the IC50 [6] read?
A: 56 µM
